From ChEMBL document CHEMBL1133296, “Synthesis and 5-hydroxytryptamine (5-HT) activity of 2,3,4,4a-tetrahydro-1H-pyrazino[1,2-a]quinoxalin-5-(6H)ones and 2,3,4,4a,5,6-hexahydro-1H-pyrazino[1,2-a]quinoxalines” (Bioorg Med Chem Lett, 2000)

How the values were obtained:
[1] = target: T1, 5-hydroxytryptamine receptor 2C (Homo sapiens, UniProt P28335); test: Binding affinity using [125I]DOI as radioligand with membranes isolated from a CHO-k cell line expressing the human 5-hydroxytryptamine 2C receptor
T1 sequence (P28335 whole entry): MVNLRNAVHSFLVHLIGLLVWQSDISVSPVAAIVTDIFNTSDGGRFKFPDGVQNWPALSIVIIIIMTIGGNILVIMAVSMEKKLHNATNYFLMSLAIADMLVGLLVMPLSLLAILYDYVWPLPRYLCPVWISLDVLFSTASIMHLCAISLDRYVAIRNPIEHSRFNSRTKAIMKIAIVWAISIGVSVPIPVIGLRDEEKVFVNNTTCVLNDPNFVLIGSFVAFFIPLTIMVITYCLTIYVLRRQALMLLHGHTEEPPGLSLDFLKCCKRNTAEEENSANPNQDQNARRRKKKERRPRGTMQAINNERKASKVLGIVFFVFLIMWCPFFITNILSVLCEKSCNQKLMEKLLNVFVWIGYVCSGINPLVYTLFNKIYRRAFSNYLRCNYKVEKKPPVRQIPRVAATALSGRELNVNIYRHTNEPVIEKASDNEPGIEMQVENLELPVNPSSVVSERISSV
Method in brief: (§1)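 Competition binding used human 5-HT2C CHO membranes. [125I]DOI labelled agonist sites and [3H]mesulergine labelled antagonist sites. IC50 came from nine-point concentration curves, each point in triplicate. Ki was calculated by Cheng-Prusoff: Ki = IC50/(1 + [radioligand]/Kd).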

[2] = target: T1, 5-hydroxytryptamine receptor 2C; test: Binding affinity using [3H]mesulergine as radioligand with receptor membranes isolated from a CHO-k cell line expressing the human 5-hydroxytryptamine 2C receptor; method in brief: as §1
Rattus norvegicus [3] = test: Concentration required to decrease food intake in Sprague-Dawley rats when compound administered intraperitoneally; format: functional; settings: ip
Method in brief: (§2)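 Male Sprague-Dawley rats were fasted 24 h, then given vehicle or test dose, ip or po. Powdered chow was returned and 2 h food intake was recorded. Each animal was fasted twice weekly (Monday, Thursday) and tested the following day. Groups were compared by one-way ANOVA with post hoc t-tests, and ED50 was calculated.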

Rattus norvegicus [4] = test: Concentration required to decrease food intake in Sprague-Dawley rats when compound administered orally; format: functional; settings: po; method in brief: as §2
[5] = Emax values indicate relative efficacy compared to a maximally effective 5-HT2c (5-HT) concentration.; format: functional
Method in brief: (§3)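 CHO cells stably expressing human 5-HT2C were labelled overnight with myo-[3H]inositol, washed, and preincubated 30 min in medium containing LiCl. Agonist was then added at 10^-10 to 10^-5 M for 30 min. [3H]IP was counted by liquid scintillation and expressed as % of the maximal 5-HT response. EC50 came from six-point curves in duplicate, fitted by a three-parameter logistic; Emax is relative to maximal 5-HT.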

[6] = target: T2, 5-hydroxytryptamine receptor 2C (Homo sapiens) (UniProt P28335); test: Inhibitory activity using [3H]mesulergine as radioligand with receptor membranes isolated from a CHO-k cell line expressing the human 5-hydroxytryptamine 2C receptor at a concentration of 1 uM; format: cell-free
T2 sequence (whole entry): T1 sequence (P28335 whole entry)

[7] = target: T1, 5-hydroxytryptamine receptor 2C; test: Agonistic activity for 5-HT2c (5-HT2C) by measuring [3H]inositol monophosphate fromation in CHO cells in which the human 5-HT2C receptor subtype was stably expressed; format: functional, cell-based; method in brief: as §3

Structure (SMILES): O=C1Nc2cc(Cl)c(Cl)cc2N2CCNC[C@H]12
- Ki [1]: 0.003 µM
- Ki [2]: 0.032 µM
- ED50 (Rattus norvegicus [3]): 2 mg/kg
- ED50 (Rattus norvegicus [4]): 10 mg/kg
- Emax [5]: 112%

Structure (SMILES): O=C1Nc2cc(Cl)ccc2N2CCNCC12 (centres undefined)
- inhibition [6]: 33%

Structure (SMILES): O=C1Nc2cc(F)ccc2N2CCNCC12 (centres undefined)
- inhibition [6]: 7%

Structure (SMILES): O=C1Nc2ccc(Cl)c(Cl)c2N2CCNCC12 (centres undefined)
- Ki [1]: 1 µM
- Ki [2]: 1.7 µM

Structure (SMILES): O=C1Nc2ccc(Cl)cc2N2CCNC[C@H]12
- Ki [1]: 0.034 µM
- Ki [2]: 0.238 µM
- EC50 [7]: 0.086 µM
- Emax [5]: 95%

Structure (SMILES): FC(F)(F)c1cc2c(cc1Cl)N1CCNC[C@@H]1CN2
- Ki [1]: 0.017 µM
- Ki [2]: 0.092 µM
- EC50 [7]: 0.019 µM
- Emax [5]: 76%

Structure (SMILES): COc1ccc2c(c1)N1CCNCC1C(=O)N2 (centres undefined)
- inhibition [6]: 36%

Structure (SMILES): Clc1cc2c(cc1Cl)N1CCNC[C@H]1CN2
- Ki [1]: 0.008 µM
- Ki [2]: 0.061 µM
- EC50 [7]: 0.045 µM
- Emax [5]: 82%

Structure (SMILES): O=C1Nc2cc(NC(=O)C(F)(F)F)ccc2N2CCNCC12 (centres undefined)
- inhibition [6]: 21%

Structure (SMILES): O=C1Nc2cccc(Cl)c2N2CCNCC12 (centres undefined)
- inhibition [6]: 8%

Structure (SMILES): O=C1Nc2cc(F)c(F)cc2N2CCNCC12 (centres undefined)
- Ki [2]: 1.8 µM

Structure (SMILES): NC(=O)c1ccc2c(c1)NC(=O)C1CNCCN21 (centres undefined)
- inhibition [6]: 5%

Structure (SMILES): c1ccc2c(c1)NCC1CNCCN21 (centres undefined)
- inhibition [6]: 22%

Structure (SMILES): O=C1Nc2cc(C(F)(F)F)c(Cl)cc2N2CCNC[C@H]12
- Ki [2]: 0.16 µM
- Emax [5]: 97%

Structure (SMILES): CN1C(=O)C2CNCCN2c2ccccc21 (centres undefined)
- inhibition [6]: 9%

Structure (SMILES): COC(=O)c1ccc2c(c1)NC(=O)C1CNCCN21 (centres undefined)
- inhibition [6]: 1%

Structure (SMILES): Clc1cc2c(cc1Cl)N1CCNC[C@@H]1CN2
- Ki [1]: 0.007 µM
- Ki [2]: 0.088 µM
- EC50 [7]: 0.049 µM
- Emax [5]: 107%

Structure (SMILES): O=C1Nc2c(Cl)cccc2N2CCNCC12 (centres undefined)
- inhibition [6]: 15%

Structure (SMILES): O=C1Nc2c(Cl)cc(Cl)cc2N2CCNCC12 (centres undefined)
- Ki [2]: 0.368 µM

Structure (SMILES): O=C1Nc2ccc(O)cc2N2CCNCC12 (centres undefined)
- inhibition [6]: 24%

Structure (SMILES): O=C1Nc2c(F)cccc2N2CCNCC12 (centres undefined)
- inhibition [6]: 48%

Structure (SMILES): Clc1cc2c(cc1Cl)N1CCNCC1CN2 (centres undefined)
- Ki [2]: 0.018 µM
- EC50 [7]: 0.0076 µM
- Emax [5]: 96%

Structure (SMILES): O=C1Nc2ccc(F)cc2N2CCNCC12 (centres undefined)
- inhibition [6]: 26%

Structure (SMILES): Cc1ccc2c(c1)N1CCNCC1C(=O)N2 (centres undefined)
- inhibition [6]: 0%

Structure (SMILES): Nc1ccc2c(c1)NC(=O)C1CNCCN21 (centres undefined)
- inhibition [6]: 0%

Structure (SMILES): CCCCN(CCCC)c1ccc2c(c1)NC(=O)C1CNCCN21 (centres undefined)
- inhibition [6]: 7%

Structure (SMILES): O=C1Nc2ccc(Cl)cc2N2CCNCC12 (centres undefined)
- inhibition [6]: 67%

Structure (SMILES): O=C1Nc2ccccc2N2CCNC[C@@H]12
- inhibition [6]: 10%

Structure (SMILES): O=C1Nc2cc(Cl)c(Cl)cc2N2CCNCC12 (centres undefined)
- Ki [1]: 0.004 µM
- Ki [2]: 0.058 µM
- Emax [5]: 110%

Structure (SMILES): O=C1Nc2ccccc2N2CCNC[C@H]12
- inhibition [6]: 47%

Structure (SMILES): O=C1Nc2cc(C(F)(F)F)c(Cl)cc2N2CCNCC12 (centres undefined)
- Ki [1]: 0.009 µM
- Ki [2]: 0.084 µM
- EC50 [7]: 0.136 µM
- Emax [5]: 108%

Structure (SMILES): O=C1Nc2ccccc2N2CCNCC12 (centres undefined)
- inhibition [6]: 25%

Structure (SMILES): O=C1Nc2cc(Cl)c(Cl)cc2N2CCNC[C@@H]12
- Ki [2]: 0.285 µM
- Emax [5]: 88%

Structure (SMILES): O=C1Nc2cc(C(F)(F)F)ccc2N2CCNCC12 (centres undefined)
- inhibition [6]: 46%

Structure (SMILES): O=C1Nc2cc(C(F)(F)F)c(Cl)cc2N2CCNC[C@@H]12
- Ki [2]: 3.6 µM
- Emax [5]: 85%

Structure (SMILES): O=C(c1ccccc1)c1ccc2c(c1)NC(=O)C1CNCCN21 (centres undefined)
- Ki [1]: 2.15 µM
- Ki [2]: 9.2 µM
